Experimental data: ChEMBL document CHEMBL2311353, “Synthesis and antiproliferative activities of N-(naphthalen-2-yl)acetamide and N-(substituted phenyl)acetamide bearing quinolin-2(1H)-one and 3,4-dihydroquinolin-2(1H)-one derivatives” (Eur J Med Chem, 2013)

Columns and labels:
[1] = Antiproliferative activity against human Hep3B cells after 72 hrs by MTT assay; assay type: functional, cell-based, Hep 3B2
Procedure, shortened: (§1)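 Log-phase cells were seeded, left overnight, then exposed to a range of compound concentrations for 72 h. MTT at 0.4 mg/mL in MEM was added for 2 h, and formazan was read at 570 nm. GI50 was taken from percent conversion relative to mock-treated controls.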

[2] = system: A498; assay: Antiproliferative activity against human A498 cells after 72 hrs by MTT assay; assay type: functional, cell-based; conditions: A498, 72 h; procedure, shortened: as §1
[3] = system: MKN-45; assay: Antiproliferative activity against human MKN45 cells after 72 hrs by MTT assay; assay type: functional, cell-based; conditions: MKN-45, 72 h; procedure, shortened: as §1
[4] = system: NCI-H661; assay: Antiproliferative activity against human NCI-H661 cells after 72 hrs by MTT assay; assay type: functional, cell-based; conditions: NCI-H661, 72 h; procedure, shortened: as §1
[5] = Antiproliferative activity against human NPC-TW01 cells after 72 hrs by MTT assay; assay type: functional, cell-based; conditions: NPC-TW01, 72 h; procedure, shortened: as §1

Row | SMILES | IC50 [1] [µM] | IC50 [2] [µM] | IC50 [3] [µM] | IC50 [4] [µM] | IC50 [5] [µM]
1 | O=C(COc1ccc2c(c1)NC(=O)CC2)Nc1ccccc1 | 27.2 | 12 | 32.4 | 21.8 | 16
2 | O=C(COc1ccc2c(c1)NC(=O)CC2)Nc1ccc(F)cc1 | 27 | 11.3 | 38.6 | 15.3 | 15.8
3 | COc1ccc(NC(=O)COc2ccc3c(c2)NC(=O)CC3)cc1 | 31.1 | 19.3 | 36.3 | 16.4 | 13.1
4 | O=C(COc1ccc2c(c1)NC(=O)CC2)Nc1ccc(-c2ccccc2)cc1 | 8.1 | 12 | 32.4 | 15.4 | 2.9
5 | O=C(COc1ccc2c(c1)NC(=O)CC2)Nc1ccc2ccccc2c1 | 19.2 | 8.6 | 26.9 | 11.2 | 8.9
